High-throughput results deposited in PubChem by Broad Institute.
KDM4C inh – inhibitors of GASC-1 (KDM4C) histone demethylase, primary screen, biochemical, single concentration HTS; AID 720574, 2013; GST-KDM4C 2-372, H3K9me3 peptide, LANCE TR-FRET; Lysine-specific demethylase 4C (Homo sapiens), Q9H3R0; inhibition, % at 12.5 µM; actives 0.15% (n = 96,000);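 active = mean replicate inhibition above about 25%, with at least 55% of replicates also reaching it, limit read from the data, passing the limit was not always enough; inconclusive = only one of those two conditions met; inactive = neither condition met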
Target sequence (Q9H3R0 2-372 limits assumed): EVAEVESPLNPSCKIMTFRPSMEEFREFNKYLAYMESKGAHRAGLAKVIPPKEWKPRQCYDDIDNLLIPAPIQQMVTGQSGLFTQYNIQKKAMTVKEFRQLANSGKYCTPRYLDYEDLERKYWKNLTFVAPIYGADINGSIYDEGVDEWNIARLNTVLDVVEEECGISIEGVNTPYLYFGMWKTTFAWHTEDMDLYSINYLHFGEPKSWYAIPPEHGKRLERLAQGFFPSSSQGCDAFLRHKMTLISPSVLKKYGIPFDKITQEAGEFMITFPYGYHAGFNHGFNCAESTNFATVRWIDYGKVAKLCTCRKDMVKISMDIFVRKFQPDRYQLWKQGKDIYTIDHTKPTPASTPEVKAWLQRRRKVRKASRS
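Assay system: GST-GASC-1 enzyme fragment 2-372 | Amount: 10 nM enzyme | Medium: HEPES buffer, pH 7.5, plus ascorbate | Reagent: H3K9me3 peptide substrate, Fe(II), 2-oxoglutarate | Doses: Single-point compound screen | Incubation: 30 min demethylation and 1 h detection at room temperature | Measured by: LANCE TR-FRET, excitation 340 nm, emissions 618 and 671 nm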
IDH1 mut inh – inhibitors of IDH1 R132H reductase, primary screen, biochemical, plate reader, single point | inhibition, % at 10 µM | Isocitrate dehydrogenase [NADP] cytoplasmic (Homo sapiens), O75874 | diaphorase/resazurin fluorescence, 60 min | actives 0.18% (n = 70,000); in the data active = inhibition above about 34%; inconclusive = no clear call, values can overlap the other calls; inactive = below about 11%;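 note: 0% = DMSO and 100% = no enzyme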
T cruzi growth-1 – T. cruzi intracellular proliferation inhibitors, primary screen, cell-based, beta-gal Tulahuen parasites, NIH3T3 host, luminescence | T. cruzi beta-gal in NIH3T3, GalScreen luminescence, 90 h | inhibition, % at 8.34 µM | actives 5.9% (n = 77,000) | AID 624255, 2012;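 active = mean inhibition above about 93%, with at least 55% of replicates each passing it, limit read from the data, passing the limit was not always enough; inconclusive = only one of those two conditions holds; inactive = neither condition holds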
T cruzi growth-2 – T. cruzi intracellular proliferation inhibitors, confirmation, cell-based, NIH3T3 host, beta-gal parasite, luminescence, cherry-pick; shares compounds with T cruzi growth-1; T. cruzi beta-gal in NIH3T3, GalScreen luminescence, 90 h; inhibition, % at 8.35 µM; actives 72% (n = 5,600); AID 651739, 2012;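 active = mean replicate inhibition above about 95% and at least 55% of replicates individually reaching it, limit read from the data; inconclusive = only one of the two criteria is met; inactive = neither criterion is met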
T cruzi growth-3 – inhibitors of intracellular T. cruzi replication, confirmation, NIH3T3 host cells, beta-gal parasites, cherry-pick, set 2; AID 651740, 2012; shares compounds with T cruzi growth-1; actives 21% (n = 5,600); inhibition, % at 2.09 µM; T. cruzi beta-gal in NIH3T3, GalScreen luminescence, 90 h;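 active = mean inhibition above about 95%, with at least 55% of replicates also reaching it, limit read from the data; inconclusive = meets just one of the two conditions; inactive = meets neither condition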;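 note: plate controls were neutral control median for no effect and positive control median for full effect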
NIH3T3 tox – cytotoxicity in mouse NIH/3T3 fibroblasts, confirmation, cytotoxicity control for T. cruzi proliferation inhibitor project, cell-based, cherry-pick, single point. shares compounds with T cruzi growth-1. cytotoxicity (signal decrease), % at 8.35 µM. actives 14% (n = 5,600). AID 651742, 2012. NIH/3T3 viability, CellTiter-Glo ATP luminescence, 90 h;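 active = mean signal decrease across replicates above about 35% based on untreated-well scatter, with enough replicates individually passing, limit read from the data; inconclusive = no rule stated though some were filed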;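 note: 0% = median of neutral control wells and 100% = median of positive control wells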
3T3 cytotox 2 – NIH/3T3 fibroblast cytotoxicity, confirmation, cytotoxicity control, cell-based, cherry-pick, single point, set 2. shares compounds with T cruzi growth-1. NIH/3T3 viability, CellTiter-Glo ATP luminescence, 90 h. inhibition, % at 24.9 µM. actives 56% (n = 5,600). AID 651744, 2012;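 active = mean loss of cell viability signal at or above a set limit, and enough replicates individually reaching it; inconclusive = meets only the mean limit or only the replicate share; inactive = meets neither condition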;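 note: 0% = median of neutral control wells and 100% = median of positive control wells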
* marks the source's active call; other numbers are inactive results. The full list was thinned out, with hits kept by preference.

Screening CCCNC(=O)Nc1ccc2c(c1)C(=O)N(C)C[C@@H](OC)[C@H](C)CN(C(=O)CC)[C@@H](C)CO2 returned KDM4C inh 0 and T cruzi growth-1 10.
`CS(=O)(=O)N1CCCCN2[C@H](C1)[C@H](c1ccc(C#Cc3ccccn3)cc1)[C@@H]2CO` gave KDM4C inh 1, T cruzi growth-1 112*, T cruzi growth-2 96*, T cruzi growth-3 39, NIH3T3 tox 5 and 3T3 cytotox 2 -6.
`COc1ccc(NC(=O)Nc2ccc3c(c2)C(=O)N([C@H](C)CO)C[C@@H](C)[C@H](CN(C)C(=O)Nc2c(C)noc2C)OCCCC[C@@H](C)O3)cc1` gave KDM4C inh -1, IDH1 mut inh 0 and T cruzi growth-1 46.
For CN(C)c1ccc2c(c1)[C@H]1C[C@H](CC(=O)NCc3ccc4c(c3)OCO4)O[C@H](CO)[C@H]1O2 the results were KDM4C inh 8, IDH1 mut inh -3 and T cruzi growth-1 85.
COc1ccc(NC(=O)N(C)C[C@H]2OCCCC[C@@H](C)Oc3ccc(NC(=O)Nc4ccccc4)cc3C(=O)N([C@H](C)CO)C[C@H]2C)cc1 was read as KDM4C inh -3 and T cruzi growth-1 47.
Cc1noc(C)c1S(=O)(=O)Nc1ccc2c(c1)CC(=O)N([C@H](C)CO)C[C@@H](C)[C@@H](CN(C)C(=O)NC1CCCCC1)O2 was read as KDM4C inh -1, IDH1 mut inh 0 and T cruzi growth-1 3.
For C[C@H](CO)N1C[C@H](C)[C@H](CN(C)S(=O)(=O)c2ccc(F)cc2)OCCCC[C@H](C)Oc2ccc(NC(=O)Nc3ccc(C(F)(F)F)cc3)cc2C1=O the results were KDM4C inh 1 and T cruzi growth-1 93.
`C[C@@H]1CN([C@H](C)CO)C(=O)c2cc(NC(=O)c3ccncc3)ccc2O[C@@H](C)CCCCO[C@H]1CN(C)Cc1ccccc1` gave KDM4C inh 0, IDH1 mut inh 2, T cruzi growth-1 98*, T cruzi growth-2 59, T cruzi growth-3 -33, NIH3T3 tox -5 and 3T3 cytotox 2 1.
Screening O=S(=O)(c1ccc(F)cc1)N1CCCCN2[C@H](CO)[C@H](c3ccc(C#CC4CC4)cc3)[C@H]2C1 returned KDM4C inh -1, T cruzi growth-1 101*, T cruzi growth-2 104*, T cruzi growth-3 83, NIH3T3 tox 43* and 3T3 cytotox 2 105*.
COc1ccc(NC(=O)N2CCCCN3[C@H](C2)[C@H](c2ccc(-c4ccccc4F)cc2)[C@@H]3CO)cc1 was read as KDM4C inh -2 and T cruzi growth-1 67.
`O=C(CN1CCOCC1)N[C@H]1CC[C@@H](CCNC(=O)Nc2cc(F)ccc2F)O[C@@H]1CO` gave KDM4C inh 2, IDH1 mut inh 0 and T cruzi growth-1 -17.
For C[C@@H]1CN([C@@H](C)CO)S(=O)(=O)c2ccc(C#C[C@@H](C)O)cc2O[C@H]1CN(C)C(=O)Nc1ccccc1 the results were IDH1 mut inh 2 and T cruzi growth-1 61.
Screening Cc1noc(C)c1NC(=O)N(C)C[C@H]1Oc2ccc(N(C)C)cc2CC(=O)N([C@@H](C)CO)C[C@@H]1C returned KDM4C inh 1, IDH1 mut inh -2 and T cruzi growth-1 -52.
Screening CC=Cc1ccc2n(c1=O)C[C@H]1[C@H](CO)[C@@H](C(=O)NCCC)[C@@H]2N1CC1CC1 (mixture of isomers) returned KDM4C inh 0, T cruzi growth-1 102*, T cruzi growth-2 56, T cruzi growth-3 5, NIH3T3 tox -8 and 3T3 cytotox 2 8.
For COc1ccc(S(=O)(=O)N(C)C[C@H]2Oc3ccc(NC(=O)Cn4cnnn4)cc3C(=O)N([C@@H](C)CO)C[C@H]2C)cc1 the results were KDM4C inh 0, IDH1 mut inh 1, T cruzi growth-1 100*, T cruzi growth-2 37, T cruzi growth-3 -33, NIH3T3 tox 10 and 3T3 cytotox 2 6.
CCCNC(=O)[C@H]1[C@H](CO)[C@H]2Cn3c(cccc3=O)[C@@H]1N2CCC(F)(F)F was read as KDM4C inh -1 and T cruzi growth-1 2.
O=C(C[C@@H]1CC[C@@H]2[C@H](COC[C@@H](O)CN2C(=O)Nc2cc(Cl)cc(Cl)c2)O1)N1CCCCC1 was read as KDM4C inh -2 and T cruzi growth-1 79.
`CN1C(=O)c2cc(NC(=O)Cc3cccs3)ccc2OC[C@@H]2O[C@@H](CC(=O)N[C@@H]3CCN(Cc4ccccc4)C3)CC[C@@H]21` gave KDM4C inh 2 and T cruzi growth-1 93.
Cc1cccc(-c2ccc([C@@H]3[C@H](CO)N4CCCCN(S(=O)(=O)c5cccs5)C[C@@H]34)cc2)c1 was read as KDM4C inh -1, T cruzi growth-1 103*, T cruzi growth-2 106*, T cruzi growth-3 64, NIH3T3 tox 47* and 3T3 cytotox 2 102*.
O=C(C[C@@H]1C[C@@H]2c3cc(NC(=O)Nc4ccc(C(F)(F)F)cc4)ccc3O[C@@H]2[C@@H](CO)O1)NCc1ccc(Cl)cc1 was read as KDM4C inh 2, IDH1 mut inh -1, T cruzi growth-1 112*, T cruzi growth-2 109*, T cruzi growth-3 24, NIH3T3 tox -21 and 3T3 cytotox 2 -1.
Screening C[C@@H]1CN([C@@H](C)CO)C(=O)Cc2cc(NS(=O)(=O)c3ccc(F)cc3)ccc2O[C@H]1CN(C)Cc1ccc(C(=O)Nc2ccccc2N)cc1 returned KDM4C inh 0 and IDH1 mut inh 0.
For O=C(c1ccccc1F)N1CC(=O)N2[C@@H](CO)[C@H](c3ccc(-c4ccc(F)cc4)cc3)[C@@H]2C1 the results were KDM4C inh -1.
For C[C@@H]1CCCCO[C@@H](CN(C)Cc2ccncc2)[C@H](C)CN([C@H](C)CO)C(=O)c2cc(NC(=O)Nc3ccc(C(F)(F)F)cc3)ccc2O1 the results were KDM4C inh 0 and T cruzi growth-1 88.
